# Reference: ChEMBL document CHEMBL1136257, “New highly active taxoids from 9beta-dihydrobaccatin-9,10-acetals. Part 3” (Bioorg Med Chem Lett, 2003)
# Tests used:
# [1] = Solubility of compound in JP2 at pH 6.8 using UV assay; type: physicochemical; details: JP2, pH 6.8
# [2] = Solubility in water using UV assay; type: physicochemical
# [3] = Solubility of compound in JP1 at pH 1.2 using UV assay; type: physicochemical; details: JP1, pH 1.2
# P388 = assay: Cytotoxic activity against mouse leukemia P388 cell line; type: functional
# In short: (§1)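 Growth inhibition (IC50) of mouse leukemia P388 and human lung cancer PC-6 and PC-12 cells after 72 h continuous exposure to compound; IC50 taken as the concentration giving 50% growth inhibition.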
# PC-6 = assay: Cytotoxic activity against human lung cancer PC-6 cell line; type: functional; in short: as §1
# PC-12 = assay: Cytotoxic activity against human lung cancer PC-12 cell line
# Mus musculus [4] = assay: Maximum rate of body weight loss was determined in mice inoculated with B16 melanoma BL6 cells sc at a dose 18 mg/kg by peroral administration; type: functional; details: route oral
# In short: (§2)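 On day 0, B16 melanoma BL6 cells (cultured line) were implanted subcutaneously into C57BL/6 mice, six per group. A single iv or oral dose was given on day 4, and body weight was followed. BWLmax (%) is the maximum rate of body weight loss; a value below 0 means no loss.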
# Mus musculus [5] = assay: Maximum rate of body weight loss was determined in mice inoculated with B16 melanoma BL6 cells sc at a dose 8 mg/kg by peroral administration; type: functional; details: route oral; in short: as §2
# Mus musculus [6] = assay: Maximum rate of body weight loss was determined in mice inoculated with B16 melanoma BL6 cells sc at a dose 12 mg/kg by intravenous administration; type: functional; in short: as §2
# Mus musculus [7] = assay: Maximum rate of body weight loss was determined in mice inoculated with B16 melanoma BL6 cells sc at a dose 12 mg/kg by peroral administration; type: functional; details: route oral; in short: as §2
# Mus musculus [8] = assay: Mean tumor weight was determined in mice inoculated with B16 melanoma BL6 cells sc at a dose 8 mg/kg po [IR (%) = (1-TWt/TWc)*100]; type: functional
# In short: (§3)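 C57BL/6 mice (six per group) received subcutaneous B16 melanoma BL6 cells on day 0 and a single iv or oral dose on day 4. Tumors were excised and weighed on day 15. Inhibition rate IR (%) = (1 − mean treated tumor weight/mean control tumor weight) × 100.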
# Mus musculus [9] = assay: Mean tumor weight was determined in mice inoculated with B16 melanoma BL6 cells sc at a dose 12 mg/kg iv [IR (%) = (1-TWt/TWc)*100]; type: functional; in short: as §3
# Mus musculus [10] = assay: Mean tumor weight was determined in mice inoculated with B16 melanoma BL6 cells sc at a dose 12 mg/kg po [IR (%) = (1-TWt/TWc)*100]; type: functional; in short: as §3
# Mus musculus [11] = assay: Mean tumor weight was determined in mice inoculated with B16 melanoma BL6 cells sc at a dose 18 mg/kg po [IR (%) = (1-TWt/TWc)*100]; type: functional; in short: as §3
# Mus musculus [12] = assay: Mortality was determined in mice inoculated with B16 melanoma BL6 cells sc at a dose 12 mg/kg by peroral administration; 0/6; type: functional; details: route oral
# Mus musculus [13] = assay: Mortality was determined in mice inoculated with B16 melanoma BL6 cells sc at a dose 18 mg/kg by peroral administration; 2/6; type: functional; details: route oral
# Mus musculus [14] = assay: Mortality rate in mice inoculated with B16 melanoma BL6 cells sc at a dose 12 mg/kg by intravenous administration; 0/6; type: functional
# Mus musculus [15] = assay: Mortality rate in mice inoculated with B16 melanoma BL6 cells sc at a dose 18 mg/kg by intravenous administration; 0/6; type: functional
# Mus musculus [16] = assay: Mortality rate in mice inoculated with B16 melanoma BL6 cells sc at a dose 8 mg/kg by peroral administration; 0/6; type: functional; details: route oral
# Mus musculus [17] = assay: Maximum rate of body weight loss was determined in mice inoculated with B16 melanoma BL6 cells sc at a dose 27 mg/kg by peroral administration; type: functional; details: route oral; in short: as §2
# Mus musculus [18] = assay: Maximum rate of body weight loss was determined in mice inoculated with B16 melanoma BL6 cells sc at a dose 5.3 mg/kg by intravenous administration; type: functional; in short: as §2
# Mus musculus [19] = assay: Maximum rate of body weight loss was determined in mice inoculated with B16 melanoma BL6 cells sc at a dose 8 mg/kg by intravenous administration; type: functional; in short: as §2
# Mus musculus [20] = assay: Maximum rate of body weight loss was determined in mice inoculated with B16 melanoma BL6 cells sc at a dose 18 mg/kg by intravenous administration; type: functional; in short: as §2
# Mus musculus [21] = assay: Mean tumor weight was determined in mice inoculated with B16 melanoma BL6 cells sc at a dose 27 mg/kg po [IR (%) = (1-TWt/TWc)*100]; type: functional; in short: as §3
# Mus musculus [22] = assay: Mean tumor weight was determined in mice inoculated with B16 melanoma BL6 cells sc at a dose 5.3 mg/kg iv [IR (%) = (1-TWt/TWc)*100]; type: functional; in short: as §3
# Mus musculus [23] = assay: Mean tumor weight was determined in mice inoculated with B16 melanoma BL6 cells sc at a dose 8 mg/kg iv [IR (%) = (1-TWt/TWc)*100]; type: functional; in short: as §3
# Mus musculus [24] = assay: Mean tumor weight was determined in mice inoculated with B16 melanoma BL6 cells sc at a dose 18 mg/kg iv [IR (%) = (1-TWt/TWc)*100]; type: functional; in short: as §3
# Mus musculus [25] = assay: Mortality was determined in mice inoculated with B16 melanoma BL6 cells sc at a dose 12 mg/kg by intravenous administration; 0/6; type: functional
# Mus musculus [26] = assay: Mortality was determined in mice inoculated with B16 melanoma BL6 cells sc at a dose 18 mg/kg by intravenous administration; 0/6; type: functional
# Mus musculus [27] = assay: Mortality was determined in mice inoculated with B16 melanoma BL6 cells sc at a dose 18 mg/kg by peroral administration; 0/6; type: functional; details: route oral
# Mus musculus [28] = assay: Mortality was determined in mice inoculated with B16 melanoma BL6 cells sc at a dose 27 mg/kg by peroral administration; 0/6; type: functional; details: route oral
# Mus musculus [29] = assay: Mortality was determined in mice inoculated with B16 melanoma BL6 cells sc at a dose 5.3 mg/kg by intravenous administration; 0/6; type: functional
# Mus musculus [30] = assay: Mortality was determined in mice inoculated with B16 melanoma BL6 cells sc at a dose 8 mg/kg by intravenous administration; 0/6; type: functional
# Mus musculus [31] = assay: Mortality was determined in mice inoculated with B16 melanoma BL6 cells sc at a dose 8 mg/kg by peroral administration; 0/6; type: functional; details: route oral
# Mus musculus [32] = assay: Maximum rate of body weight loss was determined in mice inoculated with B16 melanoma BL6 cells sc at a dose 27 mg/kg by intravenous administration; type: functional; in short: as §2
# Mus musculus [33] = assay: Maximum rate of body weight loss was determined in mice inoculated with B16 melanoma BL6 cells sc at a dose 40.5 mg/kg by peroral administration; type: functional; details: route oral; in short: as §2
# Mus musculus [34] = assay: Mean tumor weight was determined in mice inoculated with B16 melanoma BL6 cells sc at a dose 27 mg/kg iv [IR (%) = (1-TWt/TWc)*100]; type: functional; in short: as §3
# Mus musculus [35] = assay: Mean tumor weight was determined in mice inoculated with B16 melanoma BL6 cells sc at a dose 40.5 mg/kg po [IR (%) = (1-TWt/TWc)*100]; type: functional; in short: as §3
# Mus musculus [36] = assay: Mortality was determined in mice inoculated with B16 melanoma BL6 cells sc at a dose 27 mg/kg by intravenous administration; 0/6; type: functional
# Mus musculus [37] = assay: Mortality was determined in mice inoculated with B16 melanoma BL6 cells sc at a dose 40.5 mg/kg by peroral administration; 0/6; type: functional; details: route oral
Compound,solubility [1] [µg/mL],solubility [2] [µg/mL],solubility [3] [µg/mL],GI50 (P388) [ng/mL],GI50 (PC-6) [ng/mL],GI50 (PC-12) [ng/mL],BWLmax (Mus musculus [4]) [%],BWLmax (Mus musculus [5]) [%],BWLmax (Mus musculus [6]) [%],BWLmax (Mus musculus [7]) [%],IR (Mus musculus [8]) [%],IR (Mus musculus [9]) [%],IR (Mus musculus [10]) [%],IR (Mus musculus [11]) [%],Mortality (Mus musculus [12]),BWLmax (Mus musculus [17]) [%],BWLmax (Mus musculus [19]) [%],BWLmax (Mus musculus [20]) [%],IR (Mus musculus [21]) [%],IR (Mus musculus [23]) [%],also measured
CC(=O)O[C@@]12CO[C@@H]1CC[C@@]1(C)[C@@H]3O[C@H](CN4CCOCC4)O[C@@H]3C3=C(C)[C@@H](OC(=O)[C@](C)(O)[C@@H](NC(=O)OC(C)(C)C)c4ccccc4)C[C@@](O)([C@@H](OC(=O)c4ccccc4)[C@@H]12)C3(C)C,< 4,< 4,350,0.02,0.47,0.07,,,,,,,,,,,,,,,
CC(=O)O[C@@]12CO[C@@H]1CC[C@@]1(C)[C@@H]3O[C@H](CN4CCOCC4)O[C@@H]3C3=C(C)[C@@H](OC(=O)[C@](C)(O)[C@@H](NC(=O)OC(C)(C)C)c4ccccn4)C[C@@](O)([C@@H](OC(=O)c4ccccc4)[C@@H]12)C3(C)C,5,6,1800,0.12,0.11,0.06,18.1,<0,13.5,<0,42.2,96.4,92.2,98,0,,,,,,Mortality (Mus musculus [13]): 2; Mortality (Mus musculus [14]): 0; Mortality (Mus musculus [15]): 0; Mortality (Mus musculus [16]): 0
CC(=O)O[C@@]12CO[C@@H]1CC[C@@]1(C)[C@@H]3O[C@H](CN4CCOCC4)O[C@@H]3C3=C(C)[C@@H](OC(=O)[C@H](O)[C@@H](NC(=O)OC(C)(C)C)c4ccccn4)C[C@@](O)([C@@H](OC(=O)c4ccccc4)[C@@H]12)C3(C)C,11,14,1700,0.18,0.39,0.21,0.3,<0,<0,<0,27.2,94.4,84.9,93.3,0,4.5,<0,3.7,97.3,87.2,BWLmax (Mus musculus [18]): <0%; IR (Mus musculus [22]): 62.4%; IR (Mus musculus [24]): 95.6%; Mortality (Mus musculus [25]): 0; Mortality (Mus musculus [26]): 0; Mortality (Mus musculus [27]): 0; Mortality (Mus musculus [28]): 0; Mortality (Mus musculus [29]): 0; Mortality (Mus musculus [30]): 0; Mortality (Mus musculus [31]): 0
CC(=O)O[C@H]1C(=O)[C@@]2(C)[C@H]([C@H](OC(=O)c3ccccc3)[C@]3(O)C[C@H](OC(=O)[C@H](O)[C@@H](NC(=O)c4ccccc4)c4ccccc4)C(C)=C1C3(C)C)[C@]1(OC(C)=O)CO[C@@H]1C[C@@H]2O [PACLITAXEL],,,,2.93,1.27,539,,,,,,,,,,,,,,,
CC(=O)O[C@@]12CO[C@@H]1CC[C@@]1(C)[C@@H]3O[C@H](CN4CCOCC4)O[C@@H]3C3=C(C)[C@@H](OC(=O)[C@H](O)[C@@H](NC(=O)OC(C)(C)C)c4ccccc4)C[C@@](O)([C@@H](OC(=O)c4ccccc4)[C@@H]12)C3(C)C,< 4,< 4,1200,0.02,0.38,0.02,,,,,,,,,,,,,,,
CC(=O)O[C@@]12CO[C@@H]1CC[C@@]1(C)[C@@H]3O[C@H](CN4CCOCC4)O[C@@H]3C3=C(C)[C@@H](OC(=O)[C@](C)(O)[C@@H](NC(=O)c4ccccc4)c4ccccn4)C[C@@](O)([C@@H](OC(=O)c4ccccc4)[C@@H]12)C3(C)C,< 4,< 4,> 1800,0.19,0.45,0.57,<0,,<0,<0,,75.4,23.4,59.7,0,<0,<0,<0,91.3,61.3,BWLmax (Mus musculus [32]): 2.4%; BWLmax (Mus musculus [33]): 4.1%; IR (Mus musculus [34]): 95.8%; IR (Mus musculus [35]): 96.9%; IR (Mus musculus [24]): 89.8%; Mortality (Mus musculus [25]): 0; Mortality (Mus musculus [26]): 0; Mortality (Mus musculus [27]): 0; Mortality (Mus musculus [36]): 0; Mortality (Mus musculus [28]): 0; Mortality (Mus musculus [30]): 0; Mortality (Mus musculus [37]): 0
